Laboratory results taken from ChEMBL document CHEMBL1157529, “Lantadenes and their esters as potential antitumor agents” (J Nat Prod, 2008).
In brackets after ≈: the same amount, converted by molar mass.

Columns and labels:
HL-60 = experiment: Cytotoxicity against human HL60 cells after 48 hrs by MTT assay; assay type: functional, cell-based; details: HL-60, 48 h
Procedure, shortened: (§1)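 HL-60, HeLa, colon 502713 and A-549 cells grown in RPMI with 10% FBS, streptomycin and penicillin at 37 °C, 5% CO2. Cells (2 × […]/0.1 mL well) exposed 48 h to serial compound dilutions. MTT added for the final 4 h at 37 °C. Formazan extracted in DMSO and read at 540 nm. Mean and standard deviation of triplicate assays.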

HeLa = experiment: Cytotoxicity against human HeLa cells after 48 hrs by MTT assay; assay type: functional, cell-based; procedure, shortened: as §1
[1] = Cytotoxicity against human colon 502713 cells after 48 hrs by MTT assay; assay type: functional, cell-based; details: Homo sapiens, 502713, 48 h; procedure, shortened: as §1
A549 = experiment: Cytotoxicity against human A549 cells after 48 hrs by MTT assay; assay type: functional, cell-based; details: A549, 48 h; procedure, shortened: as §1
[2] = Inhibition of DMBA-induced/TPA-promoted carcinogenesis in Swiss albino mouse squamous cells assessed as incidence of skin papillomas administered orally 1 week before DMBA administration and continued for 20 weeks relative to DMPA/TPA treated control; assay type: functional
Procedure, shortened: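 Female Swiss albino mice (LACCA, 6 weeks, 18-22 g), backs depilated. DMBA 100 nmol in 100 µL acetone applied topically for 2 weeks, then TPA 1.7 nmol in 100 µL acetone twice weekly for 18 weeks. Compounds given orally in water/carboxymethyl cellulose, starting 1 week before DMBA, for 20 weeks. n = 10 per group. Papilloma incidence, body weight and survival recorded.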

[3] = Inhibition of DMBA-induced/TPA-promoted carcinogenesis in Swiss albino mouse squamous cells assessed as survival rate administered orally 1 week before DMBA administration and continued for 20 weeks relative to DMPA/TPA treated control; assay type: functional
Procedure, shortened: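 Female Swiss albino mice (LACCA, 6 weeks, 18-22 g), depilated back; DMBA 100 nmol/100 µL acetone topically for 2 weeks, then TPA 1.7 nmol/100 µL acetone twice weekly for 18 weeks. Compounds given orally as suspension in water/carboxymethyl cellulose from 1 week before DMBA for 20 weeks, n = 10/group. Number of surviving animals recorded at 20 weeks.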

With `CCCC(=O)O[C@@H]1CC(C)(C)C[C@H]2C3=CC[C@@H]4[C@@]5(C)CCC(=O)C(C)(C)[C@@H]5CC[C@@]4(C)[C@]3(C)CC[C@@]12C(=O)O` the IC50 (HL-60) was 21.6 mg/L (≈ 39.9 µM), the IC50 (HeLa) was 22.8 mg/L (≈ 42.2 µM) and the IC50 [1] was 25.2 mg/L (≈ 46.6 µM). The IC50 (A549) was 27.1 mg/L (≈ 50.1 µM) and the “inhibition (INH)” value [2] was 17.2%.
Compound `CCC(=O)O[C@@H]1CC(C)(C)C[C@H]2C3=CC[C@@H]4[C@@]5(C)CCC(=O)C(C)(C)[C@@H]5CC[C@@]4(C)[C@]3(C)CC[C@@]12C(=O)OC` has an IC50 (HL-60) of 24.2 mg/L (≈ 44.7 µM), an IC50 (HeLa) of 26.4 mg/L (≈ 48.8 µM) and an IC50 [1] of 22.4 mg/L (≈ 41.4 µM). For the same compound, the IC50 (A549) was 28.4 mg/L (≈ 52.5 µM), the “inhibition (INH)” value [2] was 17.9% and the survival rate [3] was 80%.
Work on `COC(=O)[C@@]12CC[C@]3(C)C(=CC[C@@H]4[C@@]5(C)CCC(=O)C(C)(C)[C@@H]5CC[C@]43C)[C@@H]1CC(C)(C)C[C@H]2OC(=O)c1ccccc1` yielded an IC50 (HL-60) of 48 mg/L (≈ 81.5 µM), an IC50 (HeLa) of 50.7 mg/L (≈ 86.1 µM) and an IC50 [1] of over 100 mg/L. It also gave an IC50 (A549) of over 100 mg/L.
Work on `CC(=O)O[C@@H]1CC(C)(C)C[C@H]2C3=CC[C@@H]4[C@@]5(C)CCC(=O)C(C)(C)[C@@H]5CC[C@@]4(C)[C@]3(C)CC[C@@]12C(=O)O` yielded an IC50 (HL-60) of 38.5 mg/L (≈ 75.1 µM), an IC50 (HeLa) of 37.3 mg/L (≈ 72.7 µM) and an IC50 [1] of 34.4 mg/L (≈ 67.1 µM). The IC50 (A549) was 36.8 mg/L (≈ 71.8 µM).
In the case of `CCCC(=O)O[C@@H]1CC(C)(C)C[C@H]2C3=CC[C@@H]4[C@@]5(C)CCC(=O)C(C)(C)[C@@H]5CC[C@@]4(C)[C@]3(C)CC[C@@]12C(=O)OC`, the IC50 (HL-60) is reported as 19.3 mg/L (≈ 34.8 µM), the IC50 (HeLa) is reported as 20.1 mg/L (≈ 36.2 µM) and the IC50 [1] is reported as 21.1 mg/L (≈ 38 µM). For the same compound, the IC50 (A549) was 22.4 mg/L (≈ 40.4 µM), the “inhibition (INH)” value [2] was 12.4% and the survival rate [3] was 80%.
Compound `CC(C)C(=O)O[C@@H]1CC(C)(C)C[C@H]2C3=CC[C@@H]4[C@@]5(C)CCC(=O)C(C)(C)[C@@H]5CC[C@@]4(C)[C@]3(C)CC[C@@]12C(=O)O` has an IC50 (HL-60) of 41.2 mg/L (≈ 76.2 µM), an IC50 (HeLa) of 43.6 mg/L (≈ 80.6 µM) and an IC50 [1] of 37.6 mg/L (≈ 69.5 µM). For the same compound, the IC50 (A549) was 44.2 mg/L (≈ 81.7 µM) and the survival rate [3] was 80%.
For `CC(=O)O[C@H]1C(=O)[C@@]2(C)[C@H]([C@H](OC(=O)c3ccccc3)[C@]3(O)C[C@H](OC(=O)[C@H](O)[C@@H](NC(=O)c4ccccc4)c4ccccc4)C(C)=C1C3(C)C)[C@]1(OC(C)=O)CO[C@@H]1C[C@@H]2O` [PACLITAXEL], the IC50 (HL-60) was under 2 mg/L, the IC50 (HeLa) was over 3 mg/L and the IC50 [1] was under 2 mg/L. It also gave an IC50 (A549) of under 2 mg/L.
Work on `COC(=O)[C@@]12CC[C@]3(C)C(=CC[C@@H]4[C@@]5(C)CCC(=O)C(C)(C)[C@@H]5CC[C@]43C)[C@@H]1CC(C)(C)C[C@H]2OC(=O)C(C)C` yielded an IC50 (HL-60) of 39.5 mg/L (≈ 71.2 µM), an IC50 (HeLa) of 41.1 mg/L (≈ 74.1 µM) and an IC50 [1] of 38.1 mg/L (≈ 68.7 µM). For the same compound, the IC50 (A549) was 42.2 mg/L (≈ 76.1 µM).
In the case of `COC(=O)[C@@]12CC[C@]3(C)C(=CC[C@@H]4[C@@]5(C)CCC(=O)C(C)(C)[C@@H]5CC[C@]43C)[C@@H]1CC(C)(C)C[C@H]2OC(C)=O`, the IC50 (HL-60) is reported as 37.3 mg/L (≈ 70.8 µM), the IC50 (HeLa) is reported as 36.2 mg/L (≈ 68.7 µM) and the IC50 [1] is reported as 34.6 mg/L (≈ 65.7 µM). The IC50 (A549) was 36.8 mg/L (≈ 69.9 µM).
Compound `CCC(=O)O[C@@H]1CC(C)(C)C[C@H]2C3=CC[C@@H]4[C@@]5(C)CCC(=O)C(C)(C)[C@@H]5CC[C@@]4(C)[C@]3(C)CC[C@@]12C(=O)O` has an IC50 (HL-60) of 26.4 mg/L (≈ 50.1 µM), an IC50 (HeLa) of 28.6 mg/L (≈ 54.3 µM) and an IC50 [1] of 25.4 mg/L (≈ 48.2 µM). The IC50 (A549) was 29.6 mg/L (≈ 56.2 µM), the “inhibition (INH)” value [2] was 19.6% and the survival rate [3] was 80%.
Work on `C/C=C(/C)C(=O)O[C@@H]1CC(C)(C)C[C@H]2C3=CC[C@@H]4[C@@]5(C)CCC(=O)C(C)(C)[C@@H]5CC[C@@]4(C)[C@]3(C)CC[C@@]12C(=O)O` [LANTADENE A] yielded an IC50 (HL-60) of 19.8 mg/L (≈ 35.8 µM), an IC50 (HeLa) of 23.3 mg/L (≈ 42.1 µM) and an IC50 [1] of 21.3 mg/L (≈ 38.5 µM). The IC50 (A549) was 21.8 mg/L (≈ 39.4 µM) and the “inhibition (INH)” value [2] was 18.1%.
For `COC(=O)[C@@]12CC[C@]3(C)C(=CC[C@@H]4[C@@]5(C)CCC(=O)C(C)(C)[C@@H]5CC[C@]43C)[C@@H]1CC(C)(C)C[C@H]2O`, the IC50 (HL-60) was 70.6 mg/L (≈ 146 µM), the IC50 (HeLa) was over 100 mg/L and the IC50 [1] was 72.4 mg/L (≈ 149 µM). For the same compound, the IC50 (A549) was 84.2 mg/L (≈ 174 µM).
`CC1(C)C[C@@H](O)[C@]2(C(=O)O)CC[C@]3(C)C(=CC[C@@H]4[C@@]5(C)CCC(=O)C(C)(C)[C@@H]5CC[C@]43C)[C@@H]2C1` gave an IC50 (HL-60) of under 100 mg/L, an IC50 (HeLa) of over 100 mg/L and an IC50 [1] of over 100 mg/L. For the same compound, the IC50 (A549) was over 100 mg/L.
`CC1(C)C[C@@H](OC(=O)c2ccccc2)[C@]2(C(=O)O)CC[C@]3(C)C(=CC[C@@H]4[C@@]5(C)CCC(=O)C(C)(C)[C@@H]5CC[C@]43C)[C@@H]2C1` gave an IC50 (HL-60) of 50.8 mg/L (≈ 88.4 µM), an IC50 (HeLa) of 46.3 mg/L (≈ 80.5 µM) and an IC50 [1] of 51.2 mg/L (≈ 89.1 µM). The IC50 (A549) was over 100 mg/L.
